ChEMBL document CHEMBL1124695, “Brain-specific chemical delivery systems for beta-lactam antibiotics. Synthesis and properties of some dihydropyridine and dihydroiosquinoline derivatives of benzylpenicillin” (J Med Chem, 1989)

Legend:
[1] = Half life of compound when water is added (0.15u) in pH 7.4 phosphate buffer (0.05 M) at 37 degree C; format: ADME
How it was run: (§1)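 Chemical stability: compound added from freshly prepared 8 mM DMSO stock into 0.05 M phosphate buffer (μ = 0.15), pH 7.4, at 37 °C. Samples drawn at intervals and injected directly onto reversed-phase HPLC with UV detection. Buffer pH checked before and after. Disappearance followed first-order kinetics, giving apparent rate constants. Half-life in minutes.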

[2] = Half life of compound (0.15u) in pH 7.4 phosphate buffer (0.05 M) at 37 degree C; format: ADME; how it was run: as §1
Homo sapiens [3] = assay: Concentration of compound in human blood tissues after intravenous administration of 2 g dose; format: ADME, organism-based
[4] = Dissociation constant of the compound; format: physicochemical
[5] = Partition coefficient (logP); format: physicochemical; conditions: octanol/water
Homo sapiens [6] = assay: Concentration of compound in human brain tissues after intravenous administration of 2 g dose; format: ADME, organism-based; conditions: in vivo
[7] = Second order oxidation rate constant determined by using Ferricyanide; format: ADME
How it was run: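 Oxidation by ferricyanide under pseudo-first-order conditions, with Fe(CN)6^3- in large excess over the dihydro carrier and pH held constant. Pseudo-first-order rates were measured at several ferricyanide concentrations, and the second-order oxidation rate constant (Ko) was derived from them.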

[8] = Stability in aqueous buffer at pH 7.4; format: physicochemical; how it was run: as §1

Row | half-life [1] | SMILES | half-life [2] | Ko [7] | also measured
1 | 0.615 h | C[n+]1cccc(C(=O)OCCOC(=O)C2N3C(=O)[C@@H](NC(=O)Cc4ccccc4)[C@H]3SC2(C)C)c1.[I-] (stereo partly specified) | – | – | –
2 | – | CN1C=C(C(=O)NCCOC(=O)C2N3C(=O)[C@@H](NC(=O)Cc4ccccc4)[C@H]3SC2(C)C)c2ccccc2C1 (stereo partly specified) | 16.5 h | – | –
3 | – | CC1(C)S[C@@H]2[C@H](NC(=O)Cc3ccccc3)C(=O)N2[C@H]1C(=O)O [PENICILLIN G] | – | – | Concentration (Homo sapiens [3]): 7500 ng/mL; pKa [4]: 2.6; logP [5]: 1.76; Concentration (Homo sapiens [6]): 320 ng/mL
4 | – | CC(CNC(=O)C1=CN(C)C=CC1)OC(=O)C1N2C(=O)[C@@H](NC(=O)Cc3ccccc3)[C@H]2SC1(C)C (stereo partly specified) | 0.43 h | 11.94 M⁻¹ s⁻¹ | –
5 | – | CC1(C)S[C@@H]2[C@H](NC(=O)Cc3ccccc3)C(=O)N2C1C(=O)OCCO (stereo partly specified) | 7.27 h | – | k [8]: 0.0016 min⁻¹
6 | 0.045 h | C[n+]1cccc(C(=O)OCOC(=O)C2N3C(=O)[C@@H](NC(=O)Cc4ccccc4)[C@H]3SC2(C)C)c1.[I-] (stereo partly specified) | – | – | –
7 | 6.06 h | CC(CNC(=O)c1ccc[n+](C)c1)OC(=O)C1N2C(=O)[C@@H](NC(=O)Cc3ccccc3)[C@H]2SC1(C)C.[I-] (stereo partly specified) | – | – | –
8 | 4.47 h | C[n+]1cccc(C(=O)NCC(OC(=O)C2N3C(=O)[C@@H](NC(=O)Cc4ccccc4)[C@H]3SC2(C)C)c2ccccc2)c1.[I-] (stereo partly specified) | – | – | –
9 | 6.29 h | C[n+]1cc(C(=O)NCCOC(=O)C2N3C(=O)[C@@H](NC(=O)Cc4ccccc4)[C@H]3SC2(C)C)c2ccccc2c1.[I-] (stereo partly specified) | – | – | –
10 | – | CN1C=CCC(C(=O)NCC(OC(=O)C2N3C(=O)[C@@H](NC(=O)Cc4ccccc4)[C@H]3SC2(C)C)c2ccccc2)=C1 (stereo partly specified) | 0.587 h | 15.85 M⁻¹ s⁻¹ | –
11 | 3.26 h | C[n+]1cccc(C(=O)NCCOC(=O)C2N3C(=O)[C@@H](NC(=O)Cc4ccccc4)[C@H]3SC2(C)C)c1.[I-] (stereo partly specified) | – | – | –

Row | SMILES | half-life [1] | half-life [2] | Ko [7] | also measured
12 | CN1C=CCC(C(=O)OCOC(=O)C2N3C(=O)[C@@H](NC(=O)Cc4ccccc4)[C@H]3SC2(C)C)=C1 (stereo partly specified) | 2.26 h | 1.55 h | 0.53 M⁻¹ s⁻¹ | –
13 | CN1C=CCC(C(=O)NCCOC(=O)C2N3C(=O)[C@@H](NC(=O)Cc4ccccc4)[C@H]3SC2(C)C)=C1 (stereo partly specified) | 2.47 h | 0.213 h | 26.08 M⁻¹ s⁻¹ | –
14 | CN1C=CCC(C(=O)OCCOC(=O)C2N3C(=O)[C@@H](NC(=O)Cc4ccccc4)[C@H]3SC2(C)C)=C1 (stereo partly specified) | 7.38 h | 1.93 h | 1.552 M⁻¹ s⁻¹ | –
